The values below come from ChEMBL document CHEMBL2163256, “6-(methylamino)hexane-1,2,3,4,5-pentanol 4-(((1S,2S)-1-hydroxy-2,3-dihydro-1H,1'H-[2,2-biinden]-2-yl)methyl)benzoate (PH46A): a novel small molecule with efficacy in murine models of colitis” (J Med Chem, 2012).

Structures are written as SMILES. Calls of active or inactive are those of the source. No cut-off for these calls is given here.

In data set [1] the test system is Mus musculus. Briefly: Antiinflammatory activity against po dosed DSS-induced colitis BALB/c mouse model assessed as decrease in disease activity index administered daily once for 7 days measured on day 7 relative to vehicle-treated control. The class given is functional, organism-based. Put shortly:
(§1)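 Female SPF BALB/c mice, 6−8 weeks old; colitis induced by 5% DSS in tap drinking water (renewed every second day) for 7 days. Daily oral dosing for 7 days as suspension/solution in 0.5% carboxymethyl cellulose/2% Tween 80. Daily body weight; DAI per mouse each day from weight loss, occult blood and stool consistency; colon length at autopsy. Mean ± SEM, n = 6−7.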

The subject of data set [2] is Mus musculus. Briefly: Antiinflammatory activity in IL-10 -/- BALB/c mouse assessed as reduction in histological colon damage score at 300 mg/kg, po administered as divided dose 3 times a week for 9 weeks relative to vehicle-treated control. The class given is functional, organism-based. Also noted: dose 300 mg/kg. Put shortly:
(§2)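 IL-10−/− BALB/c-background mice, bred SPF, treated from 6−8 weeks of age by oral gavage of 300 mg/kg/week in distilled water (vehicle), Mon/Wed/Fri, for 9 weeks. Weight, rectal bleeding and prolapse monitored. At 9 weeks serum SAA was measured by sandwich ELISA. Proximal colon (1 cm) was fixed, H&E-stained and scored blinded by two observers (maximum 4). n = 9 vehicle, 11 treated; Student's t test.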

For data set [3], the system named is Mus musculus. In words: Antiinflammatory activity in IL-10 -/- BALB/c mouse assessed as prevention of rectal prolapse at 300 mg/kg, po administered as divided dose 3 times a week for 9 weeks relative to vehicle-treated control. It is filed as functional, organism-based. On the set-up: dose 300 mg/kg. In a few lines: as §2
The test system of data set [4] is Mus musculus. Briefly: Antiinflammatory activity in IL-10 -/- BALB/c mouse assessed as prevention of rectal bleeding at 300 mg/kg, po administered as divided dose 3 times a week for 9 weeks relative to vehicle-treated control. The class given is functional, organism-based. On the set-up: dose 300 mg/kg. Put shortly:
as §2

Data set [5] concerns Mus musculus. Briefly: Antiinflammatory activity in IL-10 -/- BALB/c mouse assessed as prevention of weight loss at 300 mg/kg, po administered as divided dose 3 times a week for 9 weeks relative to vehicle-treated control. It is filed as functional, organism-based. Also noted: dose 300 mg/kg. In a few lines: as §2
The test system of data set [6] is Mus musculus. In words: Antiinflammatory activity against po dosed DSS-induced colitis BALB/c mouse model assessed as reduction in histological colon damage score administered daily once for 7 days measured on day 7. The class given is functional, organism-based. Put shortly:
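After 7 days of 5% DSS with daily oral dosing, about 1 cm distal colon was fixed in 10% formaldehyde-saline, paraffin-embedded, cut into 5 μm serial sections and H&E-stained. Scoring covered cell infiltration (0−3) and extent of injury (0−3), done blinded by two independent observers.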

Data set [7] deals with Mus musculus. In words: Antiinflammatory activity against DSS-induced colitis BALB/c mouse model assessed as reduction in TNFalpha level at 30 mg/kg, po qd for 7 days measured on day 7 relative to vehicle-treated control. It is filed as functional, organism-based. Also noted: dose 30 mg/kg. In a few lines:
(§3)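 DSS colitis in female BALB/c mice (5% DSS in drinking water, 7 days, daily oral dosing). At autopsy, colon remaining after histology sampling snap-frozen, stored at −20 °C, thawed, contents removed, chopped and homogenized; supernatant protein determined. IL1b, IL6 and TNFα in colon supernatant by sandwich ELISA, expressed as ng/mg. Mean ± SEM, n = 6−7.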

The subject of data set [8] is Mus musculus. In words: Antiinflammatory activity against DSS-induced colitis BALB/c mouse model assessed as reduction in IL6 level at 30 mg/kg, po qd for 7 days measured on day 7 relative to vehicle-treated control. It is filed as functional, organism-based. Also noted: dose 30 mg/kg. In a few lines: as §3
The subject of data set [9] is Mus musculus. Briefly: Antiinflammatory activity against DSS-induced colitis BALB/c mouse model assessed as reduction in IL1b level at 30 mg/kg, po qd for 7 days measured on day 7 relative to vehicle-treated control. It is filed as functional, organism-based. On the set-up: dose 30 mg/kg. Put shortly:
as §3

The subject of data set [10] is Mus musculus. Briefly: Antiinflammatory activity against po dosed DSS-induced colitis BALB/c mouse model assessed as reduction in TNFalpha level administered daily once for 7 days measured on day 7 relative to vehicle-treated control. The class given is functional, organism-based. Put shortly: as §3
In data set [11] the test system is Mus musculus. In words: Antiinflammatory activity against po dosed DSS-induced colitis BALB/c mouse model assessed as reduction in IL6 level administered daily once for 7 days measured on day 7 relative to vehicle-treated control. It is filed as functional, organism-based. Put shortly:
as §3

Data set [12] has as its system Mus musculus. In words: Antiinflammatory activity against po dosed DSS-induced colitis BALB/c mouse model assessed as reduction in IL1b level administered daily once for 7 days measured on day 7 relative to vehicle-treated control. The class given is functional, organism-based. In a few lines: as §3
Data set [13] concerns Mus musculus. Briefly: Antiinflammatory activity against po dosed DSS-induced colitis BALB/c mouse model assessed as reduction in shortening of colon administered daily once for 7 days measured on day 7 relative to vehicle-treated control. The class given is functional, organism-based. In a few lines: as §1
Data set [14] concerns Mus musculus. In words: Antiinflammatory activity against DSS-induced colitis BALB/c mouse model assessed as increase in colon lenght at 10 mg/kg, po qd for 7 days relative to vehicle-treated control. It is filed as functional, organism-based. Also noted: dose 10 mg/kg. Put shortly: as §1
For data set [15], the system named is Mus musculus. In words: Antiinflammatory activity against DSS-induced colitis BALB/c mouse model assessed as decrease in disease activity index at 10 mg/kg, po qd for 7 days relative to vehicle-treated control. It is filed as functional, organism-based. On the set-up: dose 10 mg/kg. In a few lines:
as §1

For data set [16], the system named is Mus musculus. Briefly: Antiinflammatory activity against DSS-induced colitis BALB/c mouse model assessed as prevention of body weight loss at 10 mg/kg, po qd for 7 days relative to vehicle-treated control. It is filed as functional, organism-based. On the set-up: dose 10 mg/kg. In a few lines: as §1
The test system of data set [17] is Mus musculus. Briefly: Antiinflammatory activity against DSS-induced colitis BALB/c mouse model assessed as increase in colon lenght at 30 mg/kg, po qd for 7 days relative to vehicle-treated control. Also noted: dose 30 mg/kg. It is filed as functional, organism-based. In a few lines: as §1
Data set [18] concerns Mus musculus. In words: Antiinflammatory activity against DSS-induced colitis BALB/c mouse model assessed as decrease in disease activity index at 30 mg/kg, po qd for 7 days relative to vehicle-treated control. On the set-up: dose 30 mg/kg. It is filed as functional, organism-based. In a few lines: as §1
Data set [19] relates to Mus musculus. In words: Toxicity in DSS-induced colitis BALB/c mouse model assessed as overt reactions at 30 mg/kg, po qd for 7 days relative to vehicle-treated control. The class given is organism-based. Also noted: dose 30 mg/kg, route oral. The settings on record: in vivo, 168 h.
Data set [20] deals with Mus musculus. Briefly: Antiinflammatory activity against DSS-induced colitis BALB/c mouse model assessed as decrease in disease activity index at 30 mg/kg, po qd for 7 days measured on day 6 relative to vehicle-treated control. It is filed as functional, organism-based. On the set-up: dose 30 mg/kg. Put shortly:
as §1

Regarding `O=C(O)c1ccc(C[C@@]2(C3=Cc4ccccc4C3)Cc3ccccc3[C@H]2O)cc1` [listing 1 of 2 here], the Activity result in the data set with Mus musculus [1], with Mus musculus [6], in the data set with Mus musculus [10], in the data set with Mus musculus [11], in the data set on Mus musculus [12] and with Mus musculus [13] was “Dose-dependent effect” each time. For the same molecule, the outcome with Mus musculus [2], in the data set on Mus musculus [7], with Mus musculus [8], in the data set with Mus musculus [9], in the data set on Mus musculus [14] and with Mus musculus [15] was Active. The result in the data set with Mus musculus [16], in the data set with Mus musculus [17] and in the data set on Mus musculus [18] was Active. Further, the result with Mus musculus [3], in the data set with Mus musculus [4] and in the data set on Mus musculus [5] was inactive.

On to `O=C(O)c1ccc(C[C@@]2(C3=Cc4ccccc4C3)Cc3ccccc3[C@H]2O)cc1` [listing 2 of 2 here], for which the Activity entry in the data set with Mus musculus [19] is reported as “Non-toxic”.

As for `O=C(O)c1ccc(C[C@]2(C3=Cc4ccccc4C3)Cc3ccccc3[C@H]2O)cc1`, the Activity entry in the data set on Mus musculus [19] is “Non-toxic”. The outcome in the data set with Mus musculus [14] and in the data set with Mus musculus [15] was inactive. The outcome in the data set with Mus musculus [17] and in the data set with Mus musculus [18] was Active.

As for `O=C(O)c1ccc(C[C@]2(C3=Cc4ccccc4C3)Cc3ccccc3[C@@H]2O)cc1`, the Activity entry with Mus musculus [19] is reported as “Non-toxic”. For the same molecule, the result in the data set on Mus musculus [20] was inactive. For the same molecule, the outcome in the data set on Mus musculus [17] and in the data set on Mus musculus [18] was Active.
